Source: PubChem BioAssay (several laboratories)
Tb MetRS inh: blocks T. brucei methionyl-tRNA synthetase activity | purified T. brucei MetRS, ATP depletion, Kinase-Glo luminescence | inhibition, % at 11.9 µM | 0.4% of 360,000 active | AID 624268;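 active means inhibition above a per-plate cutoff of the control wells' mean inhibition plus 3 SD, cut at about 5.5% in these data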;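 further: 0% = DMSO wells median and 100% = median of wells with control inhibitor compound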
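Dosing: 11.9 µM single point; system: parasite MetRS enzyme; technique: luminescence of leftover ATP; times: 15 min enzyme-compound preincubation, 2 h reaction, 10 min detection, 25 °C; replicates: each compound tested once; read-out basis: percent inhibition relative to median high and low control wells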
MC4R antagonist: human MC4R antagonism in cAMP assay; P32245; MC4R-expressing cells, MTII-stimulated cAMP, LANCE TR-FRET; inhibition, % at 6.5 µM; 0.48% of 360,000 active; AID 540295;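 active means inhibition above its plate's cutoff, the mean of tested wells on that plate plus 3 SD, cut at about 29% in these data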;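 further: 0% = Melanotan II alone and 100% = Melanotan II plus saturating MCL0020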
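Assay system: U2OS-MC4R stable cell line; Also added: Melanotan II; Technique: Eu-cAMP/anti-cAMP TR-FRET, emission 671 nm; Times: 30-min compound, 1-h challenge, 1-h detection, room temperature.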
Granule exo inh: lytic granule exocytosis inhibition. AID 651702. inhibition, % at 10 µM. TALL-104 LAMP-1 surface exposure, flow cytometry; cells stimulated with thapsigargin and PMA. 0.66% of 360,000 active;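 active means inhibition above about 55%, limit read from the data; inconclusive means no clear call, values can overlap the other calls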
hiPSC survival: increases survival of single human iPS cells | AID 602274 | 0.044% of 360,000 active | survival enhancement, % at 20 µM | hiPSC single-cell survival, ATPlite luminescence; 100% = ROCK inhibitor wells, 0% = DMSO; in the data active means survival enhancement above about 18%;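 further: cells exposed to compounds for 16 hours before the ATP read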
MC4R ag barr: activates human MC4R beta-arrestin recruitment; P32245; U2OS MC4R beta-arrestin complementation, luminescence; percent of melanotan II response, DMSO zero; activation, % at 8.9 µM; 0.98% of 360,000 active;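 active means activation above a per-plate cutoff, the mean activation of sample wells on that plate plus 3 SD, cut at about 8% in these data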
ABCB6 inh MLPCN: human ABCB6 transporter inhibition. Q9NP58. K562-ABCB6 porphyrin accumulation, flow cytometry, 1 h; active compounds read low. fluorescence ratio to DMSO, % at 10 µM. 0.19% of 360,000 active. AID 602162;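 active means fluorescence ratio to DMSO below 75%, the collection mean minus 3 SD; inconclusive means too few cells collected in the well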;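 further: signal is porphyrin accumulated inside mitochondria; 100% equals median channel fluorescence of DMSO control wells; lower ratio means ABCB6 inhibition with less porphyrin fluorescence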
Target sequence (Q9NP58 whole entry, looked up): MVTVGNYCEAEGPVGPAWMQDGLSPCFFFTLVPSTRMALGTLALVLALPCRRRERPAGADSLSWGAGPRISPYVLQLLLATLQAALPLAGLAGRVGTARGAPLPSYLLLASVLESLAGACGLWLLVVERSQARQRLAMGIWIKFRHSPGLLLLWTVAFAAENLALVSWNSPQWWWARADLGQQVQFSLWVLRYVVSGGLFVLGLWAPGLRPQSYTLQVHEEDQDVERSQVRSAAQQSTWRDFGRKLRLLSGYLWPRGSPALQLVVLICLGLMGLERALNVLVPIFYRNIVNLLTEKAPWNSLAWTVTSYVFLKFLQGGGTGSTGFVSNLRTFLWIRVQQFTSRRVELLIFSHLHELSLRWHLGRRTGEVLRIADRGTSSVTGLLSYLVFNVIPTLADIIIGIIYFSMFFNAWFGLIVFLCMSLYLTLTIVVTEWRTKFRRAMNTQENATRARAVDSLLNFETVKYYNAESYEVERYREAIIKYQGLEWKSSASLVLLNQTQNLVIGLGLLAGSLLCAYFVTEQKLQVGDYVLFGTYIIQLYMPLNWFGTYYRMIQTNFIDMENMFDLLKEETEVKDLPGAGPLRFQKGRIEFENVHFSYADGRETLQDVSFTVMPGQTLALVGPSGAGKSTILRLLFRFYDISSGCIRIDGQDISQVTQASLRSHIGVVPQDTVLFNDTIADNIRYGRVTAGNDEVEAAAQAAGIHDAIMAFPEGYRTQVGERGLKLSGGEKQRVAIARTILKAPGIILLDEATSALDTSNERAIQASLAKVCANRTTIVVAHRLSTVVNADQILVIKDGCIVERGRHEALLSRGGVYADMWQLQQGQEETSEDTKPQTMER
U2OS cAMP counter: U2OS forskolin cAMP inhibition counter-screen; shares compounds with MC4R antagonist; parental U2OS, LANCE TR-FRET; inhibition, % at 6.5 µM; 26% of 1,600 active; AID 602193;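 active means mean inhibition over triplicates above the low-control well mean plus 3 SD, set per campaign, cut at about 13% in these data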;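 further: signal is single emission at 671 nm which falls as cellular cAMP rises; 0% = forskolin-stimulated wells and 100% = buffer without forskolin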
MC4R cAMP antag: human MC4R cAMP antagonism confirmation; shares compounds with MC4R antagonist; MC4R-expressing cells, MTII-stimulated cAMP, TR-FRET; inhibition, % at 6.5 µM; 27% of 1,600 active; in the data active means inhibition above about 29%;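 further: 0% = agonist stimulated wells alone and 100% = agonist stimulated wells plus saturating reference antagonist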
* = called active by the depositor; ? = inconclusive; nt = no result shown. Rows were chosen to be rich in hits. Some 2.6% of all compounds tested hit in one or more screens of this group.

SMILES | Tb MetRS inh | MC4R antagonist | Granule exo inh | hiPSC survival | MC4R ag barr | ABCB6 inh MLPCN | U2OS cAMP counter | MC4R cAMP antag
CCc1ccc(N(CC(=O)N2CCN(Cc3ccccc3)CC2)S(C)(=O)=O)cc1 | 0.9 | 0.2 | -2.1 | 0.2 | 1.1 | 111.0 | nt | nt
Nc1ccc(C(=O)NNC(=O)C2COc3ccccc3O2)cc1[N+](=O)[O-] (stereo unspecified) | -0.2 | 6.9 | -5.4 | -0.4 | -3.1 | 99.0 | nt | nt
CC(C)OP(=O)(OC(C)C)/C(C=O)=N\Nc1ccc([N+](=O)[O-])cc1 | 4.0 | 38.6* | 9.5 | 0.5 | -2.9 | 101.0 | 8.5 | 8.1
O=C(COC(=O)CNS(=O)(=O)c1cccc(Br)c1)Nc1ccccc1Sc1ccccc1 | -0.6 | 29.2* | 0.2 | 0.0 | 5.1 | 101.0 | 6.3 | 18.3
O=C(NCCCc1ccccc1)c1c(O)nc2sccn2c1=O | -0.1 | 4.4 | -4.2 | -0.1 | -1.4 | 97.0 | nt | nt
CCSc1nnc(NC(=O)c2nc(S(=O)(=O)Cc3ccc(F)cc3)ncc2Cl)s1 | 0.1 | 49.1* | 4.6 | -0.3 | -2.0 | 85.0 | 14.4* | 20.3
COc1cccc(Nc2nc(-c3cccs3)nc3ccccc23)c1 | 0.0 | 31.7* | -1.1 | -1.7 | -1.2 | 99.0 | 7.9 | 16.6
O=C1Nc2cccc3c2N(CCC3)C2=C1CCC2 | -0.2 | 29.5* | 1.5 | -1.0 | -0.3 | 107.0 | 1.3 | 11.5
CCOc1ccc(-n2nc3c(=S)[nH]nc(C)c3c2C)cc1 | 0.4 | 92.0* | -11.1 | -1.1 | -1.0 | 96.0 | 55.4* | 106.9*
COc1ccccc1-c1cc2nc(-c3ccccc3)cc(N3CCN(C(=O)c4ccco4)CC3)n2n1 | 0.9 | 28.6* | 0.9 | -0.8 | 2.5 | 98.0 | -1.4 | 11.4
CCCCCSc1nncc(=O)[nH]1 | -1.4 | -4.7 | 0.0 | 0.8 | -0.1 | 108.0 | nt | nt
COc1ccc(-c2nn(-c3ccccc3)cc2/C=C/C(=O)O)cc1[N+](=O)[O-] | -0.8 | -31.0 | -6.6 | -0.4 | -0.8 | 96.0 | nt | nt
CCOC(=O)Cn1nc(C)c2c1CCCC2=O | -0.6 | 12.1 | -2.3 | 3.2 | -1.5 | 90.0 | nt | nt
CCCN(C(=O)c1cc(Cl)nc2ccccc12)c1c(N)n(Cc2ccccc2)c(=O)[nH]c1=O | -0.1 | 7.7 | 5.2 | 1.3 | 0.5 | 99.0 | nt | nt
O=c1[nH]c(SCc2cccc(Cl)c2)nc2ccccc12 | 0.6 | 5.0 | 4.8 | -0.5 | 2.7 | 100.0 | nt | nt
O=C(c1ccc(S(=O)(=O)Nc2cccc(C(F)(F)F)c2)cc1)N1CCOCC1 | 0.2 | 5.7 | -2.2 | 1.0 | -2.4 | 97.0 | nt | nt
COc1cc(OC)cc(C(=O)NCC(=O)OCC(=O)NCc2ccco2)c1 | -0.5 | 7.7 | -7.0 | -1.2 | -0.7 | 96.0 | nt | nt
Cc1ncn(-c2ccc(C(=O)Oc3ccccc3)cn2)n1 | 0.7 | 29.2* | -0.8 | -0.4 | -1.2 | 96.0 | 10.1 | 24.2
CCOc1cc(OCC)cc(C(=O)N2CCC[C@H]2C(=O)N2CCC[C@H]2C(=O)NCc2cccc(OC)c2)c1 | -0.5 | nt | -5.1 | -0.4 | nt | 99.0 | nt | nt
CCC(C)(C)NC(=O)C(c1ccc(C)cc1)N(CCN1CCOCC1)C(=O)CNC(=O)c1cccs1 (stereo unspecified) | -0.3 | 9.1 | -0.9 | -0.7 | -0.8 | 95.0 | nt | nt
Cc1ccc(-c2cc3ccccc3nc2N2CCOCC2)cc1 | -0.1 | 34.1* | 2.2 | -0.1 | 1.8 | 99.0 | -1.3 | -3.0
O=C(/C=C/c1ccc(Cl)c([N+](=O)[O-])c1)Nc1cccc(NC(=O)c2ccco2)c1 | -0.1 | 45.0* | 2.1 | -4.2 | -0.6 | 94.0 | 52.7* | 57.4*
CC1(C)C2CCC(CN=C(N)CSS(=O)(=O)O)C1C2 (stereo unspecified) | -0.1 | 1.8 | -7.5 | 2.0 | -1.5 | 96.0 | nt | nt
CC1=C(C(=O)N(C(C)C)C(C)C)CC(CC(=O)NCc2cccs2)C(=O)N1Cc1ccc(C(C)(C)C)cc1 (stereo unspecified) | -1.1 | nt | 3.0 | 0.1 | nt | 101.0 | nt | nt
O=C(COC(=O)CCc1ccccc1)NNC(=O)c1ccccc1 | -0.3 | 5.3 | -9.5 | -0.9 | 0.1 | 101.0 | nt | nt
SMILES | Tb MetRS inh | MC4R antagonist | Granule exo inh | hiPSC survival | MC4R ag barr | ABCB6 inh MLPCN | U2OS cAMP counter | MC4R cAMP antag
CC(C)NS(=O)(=O)c1ccc(CCC(=O)N2CCC(C(N)=O)CC2)cc1 | 0.4 | 30.9* | 3.6 | 1.2 | 0.3 | 99.0 | 3.6 | 8.8
CCOC(=O)c1cc(-c2ccccc2)sc1NC(=O)COC(=O)c1ccc(Cl)c(S(N)(=O)=O)c1 | -0.7 | 28.8* | -1.0 | -1.8 | 1.7 | 100.0 | 2.8 | 6.9
CN(C)CCOc1ncnc2c1oc1ccccc12 | -0.2 | 7.3 | 3.4 | 0.0 | -0.2 | 99.0 | nt | nt
CC(C)(C)C1CCc2onc(C(=O)Nc3cnn(Cc4ccc(F)cc4)c3)c2C1 (stereo unspecified) | -0.6 | 0.2 | 3.9 | -1.8 | 7.5 | 96.0 | nt | nt
Cc1ccn(CCC(=O)Nc2ccc(-c3ccno3)cc2)n1 | -0.5 | 1.6 | -0.5 | -0.5 | -3.3 | 103.0 | nt | nt
CS(=O)(=O)c1ccc(C(=O)OCC(=O)NC(=O)C2CCCCC2)cc1[N+](=O)[O-] | 1.3 | 33.3* | 8.5 | -1.4 | -3.7 | 104.0 | 25.3* | 42.6*
O=C(NCCN1C(=O)S/C(=C\c2ccc(Cl)c([N+](=O)[O-])c2)C1=O)C1=COCCO1 | 0.1 | 29.1* | 8.3 | 9.9 | -3.8 | 102.0 | 8.5 | 8.4
CC(c1ccco1)N(C(=O)c1ccccc1NS(=O)(=O)c1cccc([N+](=O)[O-])c1)c1ccccn1 (stereo unspecified) | -0.1 | 30.1* | -2.3 | 0.8 | -1.2 | 106.0 | -1.4 | -0.9
COc1ccccc1NC(=O)CSc1nnnn1C1CCCCC1 | -0.5 | 29.8* | -0.3 | 0.0 | 3.1 | 99.0 | 0.9 | 2.9
Cc1c(C(=O)OCC(=O)NC(C)c2ccccc2)oc2ccccc12 (stereo unspecified) | -0.1 | -0.9 | -6.4 | 0.8 | -1.0 | 103.0 | nt | nt
CSc1nc2sc3c(c2c(=O)n1C)CCC3 | -0.4 | 2.2 | 2.8 | 1.9 | -1.3 | 98.0 | nt | nt
Cc1ccc(S(=O)(=O)NCC(=O)OCC(=O)c2cccs2)cc1 | 0.0 | 37.8* | 1.2 | 0.3 | -1.1 | 82.0 | 7.3 | 12.6
CCOCCOC(=O)COc1ccc2c(=O)c(Oc3ccc(OC)cc3)coc2c1 | 0.6 | 29.1* | -9.1 | -0.4 | -1.0 | 101.0 | 24.4* | 28.2
CC(OC(=O)/C(C#N)=C/c1ccc(N(C)C)cc1)C(=O)NCc1ccco1 (stereo unspecified) | -0.3 | 73.4* | -6.2 | 0.3 | -2.2 | 110.0 | 41.2* | 77.7*
